Reference: ChEMBL document CHEMBL4011605, “N-Piperonyl substitution on aminoquinoline-pyrimidine hybrids: Effect on the antiplasmodial potency” (Eur J Med Chem, 2017)

System: Plasmodium falciparum
Assay: Antiplasmodial activity against chloroquine-sensitive Plasmodium falciparum D6 infected in red blood cells after 72 hrs by Malstat reagent based LDH assay
Assay type: functional, cell-based
Details: D6, 72 h

SMILES | IC50 [nM]
CCN1CCN(c2nc(C)cc(N(CCCNc3ccnc4cc(Cl)ccc34)Cc3ccc4c(c3)OCO4)n2)CC1 | 40
Cc1cc(N(CCCNc2ccnc3cc(Cl)ccc23)Cc2ccc3c(c2)OCO3)nc(N2CCOCC2)n1 | 150
Clc1ccc2c(NCCCNCc3ccc4c(c3)OCO4)ccnc2c1 | 40
Cc1cc(N(CCNc2ccnc3cc(Cl)ccc23)Cc2ccc3c(c2)OCO3)nc(N2CCOCC2)n1 | 50
Cc1cc(N(CCNc2ccnc3cc(Cl)ccc23)Cc2ccc3c(c2)OCO3)nc(Cl)n1 | 590
Cc1cc(N2CCCC2)nc(N(CCCNc2ccnc3cc(Cl)ccc23)Cc2ccc3c(c2)OCO3)n1 | 120
Cc1cc(N(CCCNc2ccnc3cc(Cl)ccc23)Cc2ccc3c(c2)OCO3)nc(Cl)n1 | 460
Cc1cc(N2CCCC2)nc(N(CCNc2ccnc3cc(Cl)ccc23)Cc2ccc3c(c2)OCO3)n1 | 150
CCN1CCN(c2cc(C)nc(N(CCCNc3ccnc4cc(Cl)ccc34)Cc3ccc4c(c3)OCO4)n2)CC1 | 120
Cc1cc(Cl)nc(N(CCNc2ccnc3cc(Cl)ccc23)Cc2ccc3c(c2)OCO3)n1 | 480
Cc1cc(N2CCCCC2)nc(N(CCCNc2ccnc3cc(Cl)ccc23)Cc2ccc3c(c2)OCO3)n1 | 150

System: Plasmodium falciparum
Assay: Antiplasmodial activity against chloroquine-resistant Plasmodium falciparum W2 infected in red blood cells after 72 hrs by Malstat reagent based LDH assay
Assay type: functional, cell-based
Details: W2, 72 h

SMILES | IC50 [nM]
CCN1CCN(c2nc(C)cc(N(CCCNc3ccnc4cc(Cl)ccc34)Cc3ccc4c(c3)OCO4)n2)CC1 | 170
Cc1cc(N(CCCNc2ccnc3cc(Cl)ccc23)Cc2ccc3c(c2)OCO3)nc(N2CCOCC2)n1 | 910
Clc1ccc2c(NCCCNCc3ccc4c(c3)OCO4)ccnc2c1 | 100
Cc1cc(N(CCNc2ccnc3cc(Cl)ccc23)Cc2ccc3c(c2)OCO3)nc(N2CCOCC2)n1 | 220
Cc1cc(N(CCNc2ccnc3cc(Cl)ccc23)Cc2ccc3c(c2)OCO3)nc(Cl)n1 | 780
Cc1cc(N2CCCC2)nc(N(CCCNc2ccnc3cc(Cl)ccc23)Cc2ccc3c(c2)OCO3)n1 | 590
Cc1cc(N(CCCNc2ccnc3cc(Cl)ccc23)Cc2ccc3c(c2)OCO3)nc(Cl)n1 | 1140
Cc1cc(N2CCCC2)nc(N(CCNc2ccnc3cc(Cl)ccc23)Cc2ccc3c(c2)OCO3)n1 | 930
CCN1CCN(c2cc(C)nc(N(CCCNc3ccnc4cc(Cl)ccc34)Cc3ccc4c(c3)OCO4)n2)CC1 | 220
Cc1cc(Cl)nc(N(CCNc2ccnc3cc(Cl)ccc23)Cc2ccc3c(c2)OCO3)n1 | 1010
Cc1cc(N2CCCCC2)nc(N(CCCNc2ccnc3cc(Cl)ccc23)Cc2ccc3c(c2)OCO3)n1 | 360

System: not listed separately
Assay: Selectivity index, ratio of IC50 for African green monkey Vero cells to IC50 for chloroquine-sensitive Plasmodium falciparum D6
Assay type: toxicity
Details: read-out: Ratio IC50
Summary of the method: (§1)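 Selectivity index is the ratio of the VERO cytotoxicity IC50 to the antiplasmodial IC50 for the strain named. VERO cells were tested up to a highest concentration of 9 µM.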

SMILES | selectivity ratio
CCN1CCN(c2nc(C)cc(N(CCCNc3ccnc4cc(Cl)ccc34)Cc3ccc4c(c3)OCO4)n2)CC1 | > 194
Cc1cc(N(CCCNc2ccnc3cc(Cl)ccc23)Cc2ccc3c(c2)OCO3)nc(N2CCOCC2)n1 | > 60
Clc1ccc2c(NCCCNCc3ccc4c(c3)OCO4)ccnc2c1 | > 243
Cc1cc(N(CCNc2ccnc3cc(Cl)ccc23)Cc2ccc3c(c2)OCO3)nc(N2CCOCC2)n1 | > 243
Cc1cc(N(CCNc2ccnc3cc(Cl)ccc23)Cc2ccc3c(c2)OCO3)nc(Cl)n1 | > 16.8
Cc1cc(N2CCCC2)nc(N(CCCNc2ccnc3cc(Cl)ccc23)Cc2ccc3c(c2)OCO3)n1 | > 76.7
Cc1cc(N(CCCNc2ccnc3cc(Cl)ccc23)Cc2ccc3c(c2)OCO3)nc(Cl)n1 | > 20.9
Cc1cc(N2CCCC2)nc(N(CCNc2ccnc3cc(Cl)ccc23)Cc2ccc3c(c2)OCO3)n1 | > 59.2
CCN1CCN(c2cc(C)nc(N(CCCNc3ccnc4cc(Cl)ccc34)Cc3ccc4c(c3)OCO4)n2)CC1 | > 71.1
Cc1cc(Cl)nc(N(CCNc2ccnc3cc(Cl)ccc23)Cc2ccc3c(c2)OCO3)n1 | > 20.5
Cc1cc(N2CCCCC2)nc(N(CCCNc2ccnc3cc(Cl)ccc23)Cc2ccc3c(c2)OCO3)n1 | > 57.2

System: not listed separately
Assay: Selectivity index, ratio of IC50 for African green monkey Vero cells to IC50 for chloroquine-resistant Plasmodium falciparum W2
Assay type: toxicity
Details: read-out: Ratio IC50
Summary of the method: as §1

SMILES | selectivity ratio
CCN1CCN(c2nc(C)cc(N(CCCNc3ccnc4cc(Cl)ccc34)Cc3ccc4c(c3)OCO4)n2)CC1 | > 47.6
Cc1cc(N(CCCNc2ccnc3cc(Cl)ccc23)Cc2ccc3c(c2)OCO3)nc(N2CCOCC2)n1 | > 9.5
Clc1ccc2c(NCCCNCc3ccc4c(c3)OCO4)ccnc2c1 | > 84.5
Cc1cc(N(CCNc2ccnc3cc(Cl)ccc23)Cc2ccc3c(c2)OCO3)nc(N2CCOCC2)n1 | > 66.8
Cc1cc(N(CCNc2ccnc3cc(Cl)ccc23)Cc2ccc3c(c2)OCO3)nc(Cl)n1 | > 12.3
Cc1cc(N2CCCC2)nc(N(CCCNc2ccnc3cc(Cl)ccc23)Cc2ccc3c(c2)OCO3)n1 | > 15.1
Cc1cc(N(CCCNc2ccnc3cc(Cl)ccc23)Cc2ccc3c(c2)OCO3)nc(Cl)n1 | > 8.4
Cc1cc(N2CCCC2)nc(N(CCNc2ccnc3cc(Cl)ccc23)Cc2ccc3c(c2)OCO3)n1 | > 9.8
CCN1CCN(c2cc(C)nc(N(CCCNc3ccnc4cc(Cl)ccc34)Cc3ccc4c(c3)OCO4)n2)CC1 | > 37.9
Cc1cc(Cl)nc(N(CCNc2ccnc3cc(Cl)ccc23)Cc2ccc3c(c2)OCO3)n1 | > 9.8
Cc1cc(N2CCCCC2)nc(N(CCCNc2ccnc3cc(Cl)ccc23)Cc2ccc3c(c2)OCO3)n1 | > 24.2

System: Plasmodium falciparum
Assay: Potency index, ratio of chloroquine IC50 to compound IC50 for chloroquine-resistant Plasmodium falciparum W2
Assay type: functional
Details: not given

SMILES | Ratio IC50
CCN1CCN(c2nc(C)cc(N(CCCNc3ccnc4cc(Cl)ccc34)Cc3ccc4c(c3)OCO4)n2)CC1 | 2 - 5
Clc1ccc2c(NCCCNCc3ccc4c(c3)OCO4)ccnc2c1 | 2 - 5
Cc1cc(N(CCNc2ccnc3cc(Cl)ccc23)Cc2ccc3c(c2)OCO3)nc(N2CCOCC2)n1 | 2 - 5
CCN1CCN(c2cc(C)nc(N(CCCNc3ccnc4cc(Cl)ccc34)Cc3ccc4c(c3)OCO4)n2)CC1 | 2 - 5

System: Vero
Assay: Cytotoxicity against African green monkey Vero cells up to 9 uM
Assay type: cell-based
Details: chlorocebus sabaeus

SMILES | Activity
CCN(CC)CCCC(C)Nc1ccnc2cc(Cl)ccc12 (stereo not given) [CHLOROQUINE] | Non-Toxic
CCN1CCN(c2nc(C)cc(N(CCCNc3ccnc4cc(Cl)ccc34)Cc3ccc4c(c3)OCO4)n2)CC1 | Non-Toxic
Cc1cc(N(CCCNc2ccnc3cc(Cl)ccc23)Cc2ccc3c(c2)OCO3)nc(N2CCOCC2)n1 | Non-Toxic
Clc1ccc2c(NCCCNCc3ccc4c(c3)OCO4)ccnc2c1 | Non-Toxic
Cc1cc(N(CCNc2ccnc3cc(Cl)ccc23)Cc2ccc3c(c2)OCO3)nc(N2CCOCC2)n1 | Non-Toxic
Cc1cc(N(CCNc2ccnc3cc(Cl)ccc23)Cc2ccc3c(c2)OCO3)nc(Cl)n1 | Non-Toxic
Cc1cc(N2CCCC2)nc(N(CCCNc2ccnc3cc(Cl)ccc23)Cc2ccc3c(c2)OCO3)n1 | Non-Toxic
Cc1cc(N(CCCNc2ccnc3cc(Cl)ccc23)Cc2ccc3c(c2)OCO3)nc(Cl)n1 | Non-Toxic
Cc1cc(N2CCCC2)nc(N(CCNc2ccnc3cc(Cl)ccc23)Cc2ccc3c(c2)OCO3)n1 | Non-Toxic
CCN1CCN(c2cc(C)nc(N(CCCNc3ccnc4cc(Cl)ccc34)Cc3ccc4c(c3)OCO4)n2)CC1 | Non-Toxic
Cc1cc(Cl)nc(N(CCNc2ccnc3cc(Cl)ccc23)Cc2ccc3c(c2)OCO3)n1 | Non-Toxic
Cc1cc(N2CCCCC2)nc(N(CCCNc2ccnc3cc(Cl)ccc23)Cc2ccc3c(c2)OCO3)n1 | Non-Toxic
